Screening data (PubChem BioAssay)
TRPC4 inh: blocks the mouse TRPC4 cation channel | B-score at 10 µM | HEK293 TRPC4beta/mu-opioid, DAMGO-evoked Fluo4 calcium flux; hits give low values | Q9QUQ5 | AID 2247 | 300,000 compounds, 0.39% hits;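 active means B-score over 3 SD under the library average, no early fluorescence shift, positive overall ratio signal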
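material = TRPC4beta/mu-opioid receptor HEK293 cell line | probe or stimulus = sequential submaximal and maximal DAMGO stimulation | compound dosing = one concentration per compound | measured by = Fluo4 Ca2+ flux fluorescence | evaluation = integrated fluorescence ratio relative to baseline, converted to per-well B score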
DNA FID counter: counter-screen for HCV NS3 helicase inhibitors: DNA intercalator displacement | DNA fluorescent intercalator displacement, fluorescence | inhibition, % at 7.9 µM | AID 1845 | 290,000 compounds, 0.17% hits; in the data active means inhibition above about 37%;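 further: 0% = vehicle and 100% = reference compound; higher means more ethidium bromide displaced from hairpin DNA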
TRPC6 inhibitor: blocks the mouse TRPC6 cation channel. Q61143. 310,000 compounds, 1.1% hits. B-score at 10 µM. HEK293-TRPC6, membrane potential dye, ACh-evoked depolarization; hits give low values;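 active means B-score under library mean minus 3 SD, initial fluorescence not abnormally high, positive integrated signal ratio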;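 further: B-score derived from integrated fluorescence ratio over the kinetic read; more negative B-score means stronger inhibition of depolarization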
TRPC6 activator: activators of mouse TRPC6 channel; Q61143; HEK293-TRPC6 membrane potential dye fluorescence; hits give high values; B-score at 10 µM; 310,000 compounds, 0.13% hits; AID 2550;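 active means B-score of the integrated fluorescence ratio above library mean plus 3 SD, and starting fluorescence ratio within library mean plus 5 SD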;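 further: higher score means more depolarization so channel activation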
TRPC4 PAM: TRPC4 (mouse) allosteric potentiation | Q9QUQ5 | HEK293 TRPC4beta/mu-opioid, DAMGO EC20, Fluo-4 Ca2+ flux; hits give high values | B-score at 10 µM | 310,000 compounds, 0.42% hits | AID 2227;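 active means B-score of calcium response area above 5 SD of library B-scores, with initial fluorescence ratio within 5 SD of library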;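 further: B-score of integrated fluorescence ratio over time as area under calcium response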
TRPC4 agonist: activators of mouse TRPC4 channel | Q9QUQ5 | HEK293 TRPC4beta/mu-opioid, Fluo4 calcium fluorescence; hits give high values | B-score at 10 µM | AID 2237 | 310,000 compounds, 0.49% hits;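 active means B-score above 5 SD of library B-scores, and initial fluorescence ratio not above library mean plus 5 SD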;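 further: positive B-score marks a calcium rise read as TRPC4 activation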
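System – HEK293 cells stably co-expressing mouse TRPC4beta and mu-opioid receptor · Signal – Fluo4 calcium-sensitive dye fluorescence, kinetic, 1 Hz baseline · Benchmarks – buffer (low) and maximal DAMGO (high) · Read-out – B score of integrated fluorescence ratio per well · Incubation – dye loading 45 min room temperature, 110 s kinetic read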
TRPC4 sel inh 2: second check of whether TRPC6 inhibitors also affect mouse TRPC4; inhibition, % at 10 µM; HEK293 TRPC4/MOR, membrane potential dye fluorescence; channel activated by saturating DAMGO dose; shares compounds with TRPC6 inhibitor; 920 compounds, 42% hits;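 active means compounds whose fluorescence signal differed from control wells by over 3 SD, either direction, in both duplicate plates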
TRPC4 spec: mouse TRPC4 off-target activity of TRPC6 inhibitors; AID 2777; shares compounds with TRPC6 inhibitor; activity change, negative = inhibition, % at 10 µM; 920 compounds, 61% hits; HEK293 TRPC4/mu-opioid, membrane potential fluorescence;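 active means rise or fall in signal beyond 3 SD of buffer-only wells in both replicate plates, either sign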;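 further: integrated kinetic ratio of fluorescence range over baseline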
HEK293 MPD ctr 2-1: second counter-screen for TRPC6 inhibitors: parental HEK293 cells; shares compounds with TRPC6 inhibitor; parental HEK293 membrane potential dye fluorescence; maximal acetylcholine challenge after compound addition; signal change vs control, % at 10 µM; 920 compounds, 31% hits; AID 2779;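 active means membrane potential signal moving either way by over 3 SD of the maximum-effect control, in both duplicate plates, meaning non-specific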
HEK293 MPD ctr-1: parental HEK293 nonspecific activity of TRPC6 inhibitors. shares compounds with TRPC6 inhibitor. parental HEK293 membrane potential dye fluorescence. membrane potential signal change, % at 10 µM. 920 compounds, 60% hits. AID 2780;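 active means membrane potential signal shifting up or down by more than 3 SD of buffer-only wells, on both duplicate plates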
HEK293 MPD ctr-2: checks TRPC6 modulator effects in parental HEK293 cells; AID 488924; 2,400 compounds, 51% hits; membrane potential signal change, % at 10 µM; membrane potential dye fluorescence; shares compounds with TRPC6 inhibitor;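 active means membrane potential signal moves up or down beyond 5 SD from buffer-only wells, on both duplicate plates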
HEK293 MPD ctr 2-2: second counter-screen for TRPC6 modulators: effect in parental HEK293 cells; shares compounds with TRPC6 inhibitor; membrane potential dye fluorescence; after compound, maximal acetylcholine stimulation; inhibition, % at 10 µM; 2,400 compounds, 14% hits; AID 488926;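 active means membrane potential signal drops by more than 5 SD from the mean control signal, in both duplicate plates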;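 further: plate controls were acetylcholine ECmax control wells for no effect and buffer only wells for full effect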
TRPC4/MOR mod: mouse TRPC4 off-target activity of TRPC6 modulators | AID 488927 | 2,400 compounds, 69% hits | percent change from control (negative = decrease, positive = increase), % at 10 µM | HEK293 TRPC4/mu-opioid, membrane potential fluorescence | shares compounds with TRPC6 inhibitor;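 active means membrane potential signal moved up or down beyond 5 SD of buffer control wells, in both duplicate plates, actives on both sides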;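 further: plate controls were assay buffer wells for no effect and DAMGO maximal-effect wells for full effect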
TRPC4 ctr inh 2: mouse TRPC4 off-target activity of TRPC6 modulators, second screen | inhibition, % at 10 µM | shares compounds with TRPC6 inhibitor | HEK293 TRPC4/mu-opioid, membrane potential dye fluorescence; stimulated with maximal-effect DAMGO | AID 488928 | 2,400 compounds, 55% hits;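 active means drop in membrane potential signal beyond 5 SD of the control wells in both duplicate plates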;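 further: TRPC4 counter screen for TRPC6 hits run under conditions tuned for TRPC6 not TRPC4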
TRPC6 inh conf: mouse TRPC6 inhibitor confirmation; inhibition, % at 10 µM; HEK293-TRPC6, membrane potential dye, ACh-evoked depolarization; shares compounds with TRPC6 inhibitor; AID 488960; 3,300 compounds, 43% hits;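 active means fluorescence ratio falls more than 5 SD below the full-stimulation control mean, in both duplicate runs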;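 further: integrated fluorescence ratio of peak minus minimum over baseline after agonist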
TRPC6 act confirm: mouse TRPC6 activator confirmation; AID 488961; HEK293-TRPC6 membrane potential dye fluorescence, FDSS; shares compounds with TRPC6 inhibitor; 2,800 compounds, 11% hits; activation, % at 10 µM;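 active means ratio signal rise beyond 5 SD above unstimulated control wells' mean, seen in both duplicate runs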;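 further: plate controls were buffer EC0 wells for no effect and acetylcholine ECmax response for full effect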
An asterisk follows results filed as active; i = inactive; nt = no result shown. Compounds with a hit are over-represented: about 2.3% of the library has one in this group of screens.

SMILES	TRPC4 inh	DNA FID counter	TRPC6 inhibitor	TRPC6 activator	TRPC4 PAM	TRPC4 agonist	HEK293 MPD ctr-2	HEK293 MPD ctr 2-2	TRPC4/MOR mod	TRPC4 ctr inh 2	TRPC6 inh conf	TRPC6 act confirm	others
O=C(NCc1ccccc1Cl)c1cc2c(s1)CS(=O)(=O)C2	i	-7	i	i	i	i	nt	nt	nt	nt	nt	nt
COCc1c(C#N)c(NCCc2ccc(F)cc2)nc(C)c1[N+](=O)[O-]	i	-14	-8*	i	i	i	nt	nt	nt	nt	i	i	TRPC4 sel inh 2=i;TRPC4 spec=i;HEK293 MPD ctr 2-1=i;HEK293 MPD ctr-1=i
CCN(CC)S(=O)(=O)c1ccc(OC)c(NC(=O)CC2CCCC2)c1	i	-31	i	i	i	i	nt	nt	nt	nt	nt	nt
O=C(CN1C(=O)c2ccccc2S1(=O)=O)Nc1ccc(S(=O)(=O)Nc2ncccn2)cc1	i	nt	i	i	i	i	nt	nt	nt	nt	nt	nt
COc1ccc(CC(=O)NC2CCS(=O)(=O)C2)cc1 (configuration not stated)	i	nt	i	i	i	i	nt	nt	nt	nt	nt	nt
CCc1ccc(NCc2ccc(OC)c(Cn3ccnc3)c2)cc1	i	-3	-5.4*	i	i	i	i	i	-10%*	52%*	40%*	i
Cc1ccc(C(=O)c2cc([N+](=O)[O-])ccc2N2CCOCC2)c(C)c1	i	-9	-5.4*	i	i	i	i	i	i	i	i	i
COC(=O)c1ccccc1NC(=O)CN1CCC(C)CC1	i	-1	-5.1*	i	i	i	i	i	20%*	i	39%*	nt
CCCn1c(=N)c(C#N)cc2c(=O)n3ccccc3nc21	i	4	-8.3*	i	i	i	-260%*	i	-44%*	44%*	38%*	i
CCN(CC)CC(=O)Nc1ccc(/C(C)=N/NC2=NCCN2)cc1	i	23	-8*	i	i	i	nt	nt	nt	nt	i	i	TRPC4 sel inh 2=i;TRPC4 spec=-12%*;HEK293 MPD ctr 2-1=i;HEK293 MPD ctr-1=i
CCCCOc1ccc(S(N)(=O)=O)cc1	i	0	i	i	i	i	nt	nt	nt	nt	nt	nt
COc1cnc(-c2ccccn2)nc1N(C)c1ccccc1	i	-8	-5.9*	i	i	i	-59%*	i	i	28%*	i	i
CCOC(=O)c1c(NC(=O)c2c(C(=O)O)cccc2[N+](=O)[O-])sc2c1CCCC2	i	-12	i	30*	i	i	194%*	i	31%*	i	i	116%*
Cc1ccc(OCCOC(=O)c2sc(=S)n(C)c2C)cc1	i	-3	i	i	i	i	nt	nt	nt	nt	nt	nt
CN(C)CCC(=O)N1c2ccccc2Sc2ccc(Cl)cc21	i	2	-8.5*	i	i	i	nt	nt	nt	nt	59%*	nt	TRPC4 sel inh 2=i;TRPC4 spec=4.2%*;HEK293 MPD ctr 2-1=i;HEK293 MPD ctr-1=7.7%*
O=C(O)CCC(=O)N1CCN(Cc2ccc3c(c2)OCO3)CC1	i	1	-6.8*	i	i	i	nt	nt	nt	nt	i	i	TRPC4 sel inh 2=i;TRPC4 spec=i;HEK293 MPD ctr 2-1=i;HEK293 MPD ctr-1=i
N=c1c2c(n(Cc3ccc(F)cc3)c3c1CCC3)CCCC2	i	2	-5.4*	i	i	i	-188%*	i	-30%*	30%*	i	i
CCCCCCCn1c(=N)n(CC(O)c2ccco2)c2ccccc21 (configuration not stated)	i	34	-5.4*	i	i	i	235%*	i	44%*	93%*	70%*	nt
O=C1Nc2ccccc2OC1CC(=O)N1CCN(c2cccc(C(F)(F)F)c2)CC1 (configuration not stated)	i	-30	-9.7*	i	i	i	nt	nt	nt	nt	i	i	TRPC4 sel inh 2=i;TRPC4 spec=i;HEK293 MPD ctr 2-1=i;HEK293 MPD ctr-1=i
C/C=C(\C)C(=O)OC(C)(C)[C@H]1Cc2cc3ccc(=O)oc3cc2O1	i	-22	i	i	i	i	nt	nt	nt	nt	nt	nt
Cc1cc([N+](=O)[O-])nn1CCCC(=O)N1CCN(c2ccc(F)cc2)CC1	i	-15	i	i	i	i	nt	nt	nt	nt	nt	nt
CCOC(=O)C1(CCc2ccccc2)CCN(Cc2cccc3nccnc23)CC1	i	14	i	i	i	i	nt	nt	nt	nt	nt	nt
COc1ccc(-n2c(-c3ccc(Br)cc3)c[n+]3c2CCc2ccccc2-3)cc1	i	11	-5.3*	i	i	i	-150%*	i	18%*	62%*	i	i
